ChEMBL document CHEMBL3244156, “Analgesic and tranquilizing activity of 5,8-disubstituted 1-tetralone Mannich bases” (1977)
Activity calls are given as the source filed them. The calls are words filed in the database; no cut-off is given here.

How the values were obtained:
Rattus norvegicus [1] = experiment: Analgesic activity in rat assessed as median foot shock required to elicit flinch-jump at 17.8 mg/kg, po after 2 hrs; format: functional
Canis familiaris = experiment: Analgesic activity in dog assessed as rippling of skin at 1.62 mg/kg, sc after 2 hrs by radiant heat assay; format: functional, Canis lupus familiaris; details: route subcutaneous
Summary of the method: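 Dogs held in a harness with a shaved mid-back patch placed under a concealed radiant heat source. Endpoint is the latency from heat onset to skin "rippling". Baseline latency measured in each dog, then retested at 0.5 and 2 h after dosing. Result expressed as % of control.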

Mus musculus [2] = experiment: Analgesic activity in mouse at 10 mg/kg, ip after 2 hrs by hot plate assay; format: functional; details: route intraperitoneal
Summary of the method: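 Mice dropped into a glass cylinder on an aluminum plate held at 57 °C. Timed from foot contact to first hind-foot flick, with a 10-s limit. Observed 0.5 and 2 h after treatment. Value is % of mice failing to react within the limit. At least ten mice per dose.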

Mus musculus [3] = experiment: Analgesic activity in mouse assessed as tail-flick latency period at 10 mg/kg, ip after 2 hrs by tail flick test; format: functional; details: route intraperitoneal
Rattus norvegicus [4] = organism: Rattus norvegicus; experiment: Induction of tolerance development in rat assessed as median foot shock required to elicit flinch-jump; format: functional, organism-based

CN1CC[C@]23c4c5ccc(O)c4O[C@H]2[C@@H](O)C=C[C@H]3[C@H]1C5 [MORPHINE]
Activity (Rattus norvegicus [1]): 1.2%
Activity (Canis familiaris): 155%
Activity (Mus musculus [2]): 70%
Activity (Mus musculus [3]): 80%
Activity (Rattus norvegicus [4]): Active
